The list is not random: actives were taken first. Their share in the collection is about 4%.
MPTP block: mitochondrial permeability transition pore inhibitors, primary screen, biochemical, isolated mouse mitochondria, absorbance; inhibition, % at 10 µM; AID 602449, 2012; 360,000 tested, 1.4% active; Ca2+ swelling absorbance, 30 min;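 active = inhibition of 50% or more, scaled per plate between neutral and stimulator controls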
DAGLB inhibitor: DAGLB lipase inhibitors, primary screen, biochemical, fluorescence, HTS; AID 504411, 2011; inhibition, % at 5.17 µM; 340,000 tested, 0.059% active; HEK293T DAGLB membrane lysate, EnzChek fluorogenic substrate; in the data active = inhibition above about 34%
Target sequence (Q8NCG7 whole entry, looked up): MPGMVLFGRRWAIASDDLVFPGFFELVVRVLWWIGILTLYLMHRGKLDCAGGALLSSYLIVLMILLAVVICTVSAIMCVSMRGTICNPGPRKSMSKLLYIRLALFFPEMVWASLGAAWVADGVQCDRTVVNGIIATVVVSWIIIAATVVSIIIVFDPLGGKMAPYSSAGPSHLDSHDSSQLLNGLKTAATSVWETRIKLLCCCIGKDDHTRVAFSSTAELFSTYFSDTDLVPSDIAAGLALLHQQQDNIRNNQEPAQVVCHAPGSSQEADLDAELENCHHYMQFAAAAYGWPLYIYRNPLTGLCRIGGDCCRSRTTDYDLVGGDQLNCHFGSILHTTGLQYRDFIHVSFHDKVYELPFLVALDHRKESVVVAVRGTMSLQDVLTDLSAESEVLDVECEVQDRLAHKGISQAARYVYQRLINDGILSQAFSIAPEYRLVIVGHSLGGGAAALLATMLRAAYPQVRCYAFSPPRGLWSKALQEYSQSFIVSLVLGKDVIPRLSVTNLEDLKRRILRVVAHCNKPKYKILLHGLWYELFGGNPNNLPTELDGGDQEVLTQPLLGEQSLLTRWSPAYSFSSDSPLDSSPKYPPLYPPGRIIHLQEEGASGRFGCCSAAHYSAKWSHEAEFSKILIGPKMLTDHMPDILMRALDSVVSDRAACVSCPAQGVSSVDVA
TAAR1 antagonist: human TAAR1 antagonists, primary screen, Fluo-8 calcium fluorescence, CHO RD-HGA16 cells; Trace amine-associated receptor 1 (Homo sapiens), Q96RJ0; antagonist; inhibition, % at 3 µM; 360,000 tested, 1.5% active;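 active = inhibition above a per-plate cutoff, the mean inhibition of test compounds on that plate plus 3 SD, cut at about 49% in these data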
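Test system: CHO RD-HGA16 cells bearing hTAAR1 | Reagent: β-PEA, EC80 | Compound dosing: 3 µM, single point | Schedule: Dye loading 75 min at 37 °C, then 30 min room temperature | Signal: Calcium fluorescence with Fluo-8 | Evaluation: Percent inhibition of PEA-evoked calcium signal, max/basal emission ratio | Control set: DMSO-only wells and EC80 β-PEA-stimulated wells | Repeats: Singlicate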
TAAR1 agonist: human TAAR1 agonists, primary screen, Fluo-8 calcium fluorescence, CHO RD-HGA16 cells. 360,000 tested, 0.99% active. vehicle wells 0%, saturating PEA agonist 100%. activation, % at 3 µM. Trace amine-associated receptor 1 (Homo sapiens), Q96RJ0. AID 624467, 2012;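 active = activation above the mean activation of all test compounds in the run plus 3 SD, cut at about 38% in these data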
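Assay system – CHO-derived RD-HGA16 cells with stable Gα16 and human TAAR1 · Compound dosing – one-point dosing at 3 µM (nominal) · Incubation – 17-24 h seeding, 75 min 37 °C dye, 30 min RT · Measured by – kinetic Fluo-8 calcium fluorescence · Control set – DMSO vehicle as 0%, PEA at EC100 as 100% · Repeats – single well for each compound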
GPR7 antagonist: GPR7 receptor antagonists, primary screen, cell-based, fluorescence, single concentration; GPR7-expressing cells, fluorescence antagonist assay; 290,000 tested, 1.1% active; inhibition, % at 4.4 µM; in the data active = inhibition above about 16%, passing the limit was not always enough;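 note: cells stimulated with the agonist NPW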
MPTP counter: fluorescence retest of MPTP screen hits in isolated mitochondria, single concentration; shares compounds with MPTP block; membrane potential, Rhodamine 123 fluorescence; inhibition, % at 10 µM; 5,000 tested, 78% active; AID 624504, 2012; in the data active = inhibition above about 22%
MPTP swell DR: mitochondrial permeability transition pore inhibitors, dose response, biochemical, absorbance, uHTS hits; shares compounds with MPTP block; isolated mitochondria swelling; 780 tested, 58% active; AID 651561, 2012; IC50, µM; in the data active = IC50 below about 20 µM
MPTP cs DR: fluorescent counter-screen in isolated mitochondria, dose response, counter-screen for MPTP inhibitor project, biochemical, fluorescence, uHTS hits | shares compounds with MPTP block | isolated mitochondria counterscreen, fluorescence read-out | IC50, µM | 780 tested, 49% active; in the data active = IC50 below about 80 µM
Large screens that a line does not name were inactive (follow-up assays come after a bar, where shown).

CCC1CCCCN1C(=O)c1cccc(S(=O)(=O)Nc2cc(C(F)(F)F)ccc2Cl)c1 (stereo unspecified)	MPTP block 73.5 | MPTP counter 80.7
COc1ccc(C(=O)Nc2ccc(N3CCOCC3)cc2)cc1S(=O)(=O)N1CCOCC1	none (no result: GPR7 antagonist)
CCN(CC)CCOc1ccc(/C(=C(/Cl)c2ccccc2)c2ccccc2)cc1	MPTP block 98 | MPTP counter inactive | MPTP swell DR 19 | MPTP cs DR 43
c1ccc(C[C@H]2CNCCN2CC2CCCCC2)cc1	none (no result: GPR7 antagonist)
CC(C(=O)Nc1ccccc1)c1ccc(-c2ccccc2)c(F)c1 (stereo unspecified)	MPTP block 86 (no result: TAAR1 antagonist, TAAR1 agonist) | MPTP counter 122
CC(=O)Nc1cccc(-c2cccc3nccn23)c1	none (no result: DAGLB inhibitor, GPR7 antagonist)
C[C@@H]1ON(C)[C@H]2C[C@H]3c4[nH]c5c(-c6ccc(F)cc6)cccc5c4CCN3C(=O)[C@@H]12	none (no result: MPTP block, DAGLB inhibitor, GPR7 antagonist)
Cc1ccc(NC(=S)NCCSc2ccc(Cl)cc2)cc1	MPTP block 99.8 | MPTP counter 99.4
COC(=O)N1C[C@H](OC(=S)Nc2ccc(OC)cc2OC)[C@H]2C[C@@H]1c1ccccc1O2	none (no result: MPTP block, DAGLB inhibitor, GPR7 antagonist)
CCC(C)N=CC1=C(O)CC(c2ccccc2)CC1=O (stereo unspecified)	none
O=C(Nc1cccc(NC(=O)c2ccccc2Cl)c1)c1ccco1	none
N#C/C(=C(/O)c1ccco1)c1nc2ccccc2s1	none
COCCOc1ccc(C(F)(F)F)cc1NC(=O)c1ccc(F)cc1	none
C[C@@H]1CNCCN1c1ccc(N2CCN(Cc3ccccc3)[C@@H](C)C2)c(C#N)c1	none (no result: MPTP block, DAGLB inhibitor, GPR7 antagonist)
Cc1ccc2[nH]c(C(=O)N/N=C/c3ccc([N+](=O)[O-])cc3)c(C)c2c1	MPTP block 50.7 | MPTP counter 73.5
CCCCCNCc1ccc(Cl)cc1	none
CN1OC[C@@H]2CN(Cc3ccccc3)[C@H](c3cccc(-c4ccccc4)c3)C[C@@H]21	none (no result: GPR7 antagonist)
S=C(Nc1ccc(Cl)cc1)Nc1ccc2c(c1)OCCO2	MPTP block 50 | MPTP counter 99
CCSc1nnc(NC(=O)NC(CC)(C(F)(F)F)C(F)(F)F)s1	MPTP block 88.2 | MPTP counter 102.0
Cc1ccc(C)c(NC(=O)c2ccccc2NS(=O)(=O)c2cc([N+](=O)[O-])ccc2C)c1	MPTP block 92 | MPTP counter 58
CC(C)Nc1nc(NCc2ccccc2)c2sccc2n1	none (no result: DAGLB inhibitor, GPR7 antagonist)
c1ccc(OCCOCCN2CCN(C(c3ccccc3)c3ccccc3)CC2)cc1	none
CCOC(=O)c1sc(NC(=O)c2ccc(S(=O)(=O)N3CCCCC3)cc2)nc1-c1ccccc1	MPTP block 50 | MPTP counter 32
COc1ccc(/C=N/N=C2/SCC(=O)N2Cc2ccccc2)cc1	none
CCCCC(=O)Nc1cc([N+](=O)[O-])ccc1Cl	none
Oc1ccc(/C=N/Nc2ccnc3cc(Cl)ccc23)c(O)c1	MPTP block 58, TAAR1 agonist 44 | MPTP counter 59
CC(CCC(=O)O)C1CCC2C3CCC4C[C@H](O)CCC4(C)C3CC(=O)C12C (stereo partly specified)	none
CC(C)c1cccc(-c2csc(C(C)(O)c3ccncc3)n2)c1 (stereo unspecified)	MPTP block 95.1 (no result: DAGLB inhibitor, GPR7 antagonist) | MPTP counter 89.2
O=[N+]([O-])c1ccc(N2CCN(C(=S)Nc3cccc(F)c3)CC2)cc1	MPTP block 55 | MPTP counter 58
Cc1nc2sccn2c(=O)c1S(=O)(=O)N1CCN(c2ccccc2F)CC1	none (no result: DAGLB inhibitor, GPR7 antagonist)
CC1/C(=N/O)CC(c2ccccc2)NC1c1ccccc1 (stereo unspecified)	none
O=C(NCCCc1ccccc1)Nc1cccc(Cl)c1	MPTP block 70.1 | MPTP counter 95.0
CCc1cc(C(=O)N/N=C/c2ccc(OC)cc2)c2ccccc2n1	none
O=C(CCC(=O)N(CC(=O)NC1CCCC1)Cc1ccc(F)cc1)Nc1nccs1	none
COC(=O)C1CCN(Cc2ccc(OCCCN3CCN(c4ccc([N+](=O)[O-])cc4)CC3)cc2)CC1	MPTP block 95.6 | MPTP counter 82.2
COc1ccc(S(=O)(=O)N2CCOCC2)cc1NC(=O)CN1C(=O)NC(C)(C2CC2)C1=O (stereo unspecified)	none (no result: GPR7 antagonist)
CCN1CCN(c2ccc(NC(=O)c3cccc(OCc4ccccc4)c3)cc2)CC1	none
c1ccc2c(c1)oc1c(N3CCN(Cc4ccc5c(c4)OCO5)CC3)ncnc12	MPTP block 86.1 | MPTP counter 77.3
Cc1ccc(NC(=O)COC(=O)c2cccc(N3C(=O)c4ccccc4C3=O)c2)cc1	none
Cc1nc(NCCc2ccc(S(N)(=O)=O)cc2)c2c3c(sc2n1)CCC3	none
CCOc1ccc(-c2csc(/C(C#N)=C\c3ccc(O)c([N+](=O)[O-])c3)n2)cc1	MPTP block 73.1 | MPTP counter 70.3
Cc1ccc(-c2[nH]c3ccccc3c2SCCN)cc1	none
CCSc1nnc(NC(=O)NC(C)(C(F)(F)F)C(F)(F)F)s1	MPTP block 92.2 | MPTP counter 93.2
Cc1cc(Cn2nnc3ccccc32)c(O)c(C(C)(C)C)c1	MPTP block 53 (no result: GPR7 antagonist) | MPTP counter 94
N#C/C(=C\c1ccc(Sc2ccc(Cl)cc2)o1)c1nc2ccccc2[nH]1	MPTP block 106.1 | MPTP counter 69.3
O=C(COc1ccc(-c2ccccc2)cc1)Nc1cccnc1	MPTP block 87.4 (no result: GPR7 antagonist) | MPTP counter 101.7
COc1ccc(Cl)cc1NC(=S)NCCSc1ccc(C)cc1	MPTP block 82.1 | MPTP counter 81.1
O=C(CN1CCN(Cc2ccc3c(c2)OCO3)CC1)Nc1ccc2c(c1)OCO2	none
O=C(CN1CCN(Cc2ccc(Cl)cc2)C1=O)NCCCN1CCN(c2ccc(F)cc2)CC1	MPTP block 69 | MPTP counter inactive | MPTP swell DR 11 | MPTP cs DR 12
CNC(=S)/N=C/NOCc1c(Cl)cccc1Cl	none
O=C(NCCc1ccccc1)C(c1ccccc1)N(C(=O)c1csnn1)C1CC1 (stereo unspecified)	none
